pIC50: −log10 of the molar value. Activity calls are given as the source filed them. No cut-off for these calls is given here.
Tested on: BGC-823
Experiment: Induction of apoptosis in human BGC-823 cells assessed as upregulation of caspase-3 protein expression at IC50 after 48 hrs by ELISA
Assay type: functional, cell-based
Details: not given

Compound	Activity
O=C(OCCC[Se]C(F)(F)F)c1ccccc1Nc1cccc(C(F)(F)F)c1	Active
CC(C(=O)OCCC[Se]C(F)(F)F)c1cccc(C(=O)c2ccccc2)c1 (stereo not given)	Active
CC(C(=O)OCCC[Se]C(F)(F)F)c1ccc(-c2ccccc2)c(F)c1 (stereo not given)	Active

Tested on: Caco-2
Experiment: Cytotoxicity against human Caco2 cells assessed as reduction in cell viability measured upto 72 hrs by MTT assay
Assay type: functional, cell-based
Details: Caco-2, 72 h
Outline: (§1)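 ATCC cells grown in RPMI 1640 with 10% FBS and penicillin/streptomycin at 37 °C, 5% CO2. Cells seeded at 1×10^4 per well and allowed 24 h to attach, then exposed to graded compound concentrations for 24, 48 and 72 h, DMSO kept below 1.25%. MTT added 3 h before the end, formazan dissolved in DMSO, OD read at 570 nm. IC50 from viability, three repetitions, mean ± SD.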

Compound	pIC50
COc1ccc2cc(C(C)C(=O)OCCC[Se]C(F)(F)F)ccc2c1 (stereo not given)	4.79
CC(C(=O)OCCC[Se]C#N)c1ccc(-c2ccccc2)c(F)c1 (stereo not given)	4.56
CC(C)Cc1ccc(C(C)C(=O)OCCC[Se]C(F)(F)F)cc1 (stereo not given)	5.02
CC(C)Cc1ccc(C(C)C(=O)OCCC[Se]C#N)cc1 (stereo not given)	4.84
N#C[Se]CCCOC(=O)c1ccccc1Nc1cccc(C(F)(F)F)c1	5.08
CCc1cccc2c3c([nH]c12)C(CC)(CC(=O)OCCC[Se]C(F)(F)F)OCC3 (stereo not given)	4.98
CC(=O)Oc1ccccc1C(=O)O [ASPIRIN]	< 4.30
O=C(OCCC[Se]C(F)(F)F)c1ccccc1Nc1cccc(C(F)(F)F)c1	5.46
CC1=C(CC(=O)OCCC[Se]C(F)(F)F)c2cc(F)ccc2/C1=C\c1ccc([S+](C)[O-])cc1 (stereo not given)	4.79
CC(C(=O)OCCC[Se]C(F)(F)F)c1cccc(C(=O)c2ccccc2)c1 (stereo not given)	5.02
CC(C(=O)OCCC[Se]C(F)(F)F)c1ccc(-c2ccccc2)c(F)c1 (stereo not given)	5.35

Tested on: not listed separately
Experiment: Antioxidant activity assessed as DPPH radical scavenging activity incubated for 30 mins under dark condition relative to control
Assay type: functional
Parameters: concentration or dose not given beside the values
Details: not given
Outline: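 DPPH radical scavenging: test samples at a range of concentrations mixed with DPPH solution and held 30 min in the dark, then absorbance read at 517 nm. Ascorbic acid and ebselen served as positive controls and DMSO as negative control. % activity = [(control A − sample A)/control A] × 100. Mean ± SD of three independent experiments.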

Compound	inhibition [%]
COc1ccc2cc(C(C)C(=O)OCCC[Se]C(F)(F)F)ccc2c1 (stereo not given)	37
CC(C(=O)OCCC[Se]C#N)c1ccc(-c2ccccc2)c(F)c1 (stereo not given)	17.2
CC(C)Cc1ccc(C(C)C(=O)OCCC[Se]C(F)(F)F)cc1 (stereo not given)	48.5
CC(C)Cc1ccc(C(C)C(=O)OCCC[Se]C#N)cc1 (stereo not given)	31.2
N#C[Se]CCCOC(=O)c1ccccc1Nc1cccc(C(F)(F)F)c1	51.5
CCc1cccc2c3c([nH]c12)C(CC)(CC(=O)OCCC[Se]C(F)(F)F)OCC3 (stereo not given)	41.4
O=C(OCCC[Se]C(F)(F)F)c1ccccc1Nc1cccc(C(F)(F)F)c1	68.6
CC1=C(CC(=O)OCCC[Se]C(F)(F)F)c2cc(F)ccc2/C1=C\c1ccc([S+](C)[O-])cc1 (stereo not given)	44.9
CC(C(=O)OCCC[Se]C(F)(F)F)c1cccc(C(=O)c2ccccc2)c1 (stereo not given)	66.3
CC(C(=O)OCCC[Se]C(F)(F)F)c1ccc(-c2ccccc2)c(F)c1 (stereo not given)	73.5

Tested on: not listed separately
Experiment: Antioxidant activity assessed as bleomycin-Fe2+-induced DNA degradation by measuring absorbance at 0.1 mg/ml after 1 hr
Assay type: functional
Parameters: unit not given here
Details: not given
Outline: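 Stopped with EDTA, then TBA (1% w/v) and HCl (25% v/v) added and heated 80 °C for 30 min. After cooling on ice, DNA damage read as absorbance increase at 532 nm. L-ascorbic acid positive control.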

Compound	Activity
COc1ccc2cc(C(C)C(=O)OCCC[Se]C(F)(F)F)ccc2c1 (stereo not given)	91.4
CC(C(=O)OCCC[Se]C#N)c1ccc(-c2ccccc2)c(F)c1 (stereo not given)	86.5
CC(C)Cc1ccc(C(C)C(=O)OCCC[Se]C(F)(F)F)cc1 (stereo not given)	95.7
CC(C)Cc1ccc(C(C)C(=O)OCCC[Se]C#N)cc1 (stereo not given)	60.3
N#C[Se]CCCOC(=O)c1ccccc1Nc1cccc(C(F)(F)F)c1	76.1
CCc1cccc2c3c([nH]c12)C(CC)(CC(=O)OCCC[Se]C(F)(F)F)OCC3 (stereo not given)	86.4
O=C(OCCC[Se]C(F)(F)F)c1ccccc1Nc1cccc(C(F)(F)F)c1	115
CC1=C(CC(=O)OCCC[Se]C(F)(F)F)c2cc(F)ccc2/C1=C\c1ccc([S+](C)[O-])cc1 (stereo not given)	73.7
CC(C(=O)OCCC[Se]C(F)(F)F)c1cccc(C(=O)c2ccccc2)c1 (stereo not given)	128
CC(C(=O)OCCC[Se]C(F)(F)F)c1ccc(-c2ccccc2)c(F)c1 (stereo not given)	119

Tested on: BGC-823
Experiment: Induction of apoptosis in human BGC-823 cells assessed as down regulation of Bcl-2 protein expression at IC50 after 48 hrs by ELISA
Assay type: functional, cell-based
Details: not given
Outline: (§2)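 Cells harvested with trypsin and lysed by freeze-thaw in liquid nitrogen, then total protein isolated. Bcl-2 and IL-2 quantified by ELISA, read at 450 nm.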

Compound	Activity
O=C(OCCC[Se]C(F)(F)F)c1ccccc1Nc1cccc(C(F)(F)F)c1	Active
CC(C(=O)OCCC[Se]C(F)(F)F)c1cccc(C(=O)c2ccccc2)c1 (stereo not given)	Active
CC(C(=O)OCCC[Se]C(F)(F)F)c1ccc(-c2ccccc2)c(F)c1 (stereo not given)	Active

Tested on: BGC-823
Experiment: Cytotoxicity against human BGC-823 cells assessed as reduction in cell viability measured upto 72 hrs by MTT assay
Assay type: functional, cell-based
Details: BGC-823, 72 h
Outline: as §1

Compound	pIC50
COc1ccc2cc(C(C)C(=O)OCCC[Se]C(F)(F)F)ccc2c1 (stereo not given)	4.97
CC(C(=O)OCCC[Se]C#N)c1ccc(-c2ccccc2)c(F)c1 (stereo not given)	4.53
CC(C)Cc1ccc(C(C)C(=O)OCCC[Se]C(F)(F)F)cc1 (stereo not given)	4.84
CC(C)Cc1ccc(C(C)C(=O)OCCC[Se]C#N)cc1 (stereo not given)	4.61
N#C[Se]CCCOC(=O)c1ccccc1Nc1cccc(C(F)(F)F)c1	4.86
CCc1cccc2c3c([nH]c12)C(CC)(CC(=O)OCCC[Se]C(F)(F)F)OCC3 (stereo not given)	4.73
CC(=O)Oc1ccccc1C(=O)O [ASPIRIN]	< 4.30
O=C(OCCC[Se]C(F)(F)F)c1ccccc1Nc1cccc(C(F)(F)F)c1	5.57
CC1=C(CC(=O)OCCC[Se]C(F)(F)F)c2cc(F)ccc2/C1=C\c1ccc([S+](C)[O-])cc1 (stereo not given)	4.84
CC(C(=O)OCCC[Se]C(F)(F)F)c1cccc(C(=O)c2ccccc2)c1 (stereo not given)	5.32
CC(C(=O)OCCC[Se]C(F)(F)F)c1ccc(-c2ccccc2)c(F)c1 (stereo not given)	5.60

Tested on: not listed separately
Experiment: Antioxidant activity assessed as GPx-like activity by measuring oxidation of NADPH to NADP+ by NADPH-reductase coupled assay
Assay type: functional
Details: not given
Outline: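 NADPH/glutathione reductase coupled GPx-like assay: 50 mM phosphate buffer with 0.1% Triton X-100, NADPH reagent containing GSH, glutathione reductase and NADPH, and compound (0.01 ml of 41 mM). Reaction started with H2O2 (0.8 mM), and A340 decrease followed over 3 min to give ΔA/min. Values background-corrected for the H2O2 plus GSH reaction. Ebselen positive control.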

Compound	Activity
CC(C)Cc1ccc(C(C)C(=O)OCCC[Se]C(F)(F)F)cc1 (stereo not given)	Active
CCc1cccc2c3c([nH]c12)C(CC)(CC(=O)OCCC[Se]C(F)(F)F)OCC3 (stereo not given)	Active
CC1=C(CC(=O)OCCC[Se]C(F)(F)F)c2cc(F)ccc2/C1=C\c1ccc([S+](C)[O-])cc1 (stereo not given)	Active
CC(C(=O)OCCC[Se]C(F)(F)F)c1cccc(C(=O)c2ccccc2)c1 (stereo not given)	Active

Tested on: MCF7
Experiment: Cytotoxicity against human MCF7 cells assessed as reduction in cell viability measured upto 72 hrs by MTT assay
Assay type: functional, cell-based
Details: MCF7, 72 h
Outline: as §1

Compound	pIC50
COc1ccc2cc(C(C)C(=O)OCCC[Se]C(F)(F)F)ccc2c1 (stereo not given)	4.91
CC(C(=O)OCCC[Se]C#N)c1ccc(-c2ccccc2)c(F)c1 (stereo not given)	4.65
CC(C)Cc1ccc(C(C)C(=O)OCCC[Se]C(F)(F)F)cc1 (stereo not given)	5.00
CC(C)Cc1ccc(C(C)C(=O)OCCC[Se]C#N)cc1 (stereo not given)	4.71
N#C[Se]CCCOC(=O)c1ccccc1Nc1cccc(C(F)(F)F)c1	4.85
CCc1cccc2c3c([nH]c12)C(CC)(CC(=O)OCCC[Se]C(F)(F)F)OCC3 (stereo not given)	5.06
CC(=O)Oc1ccccc1C(=O)O [ASPIRIN]	< 4.30
O=C(OCCC[Se]C(F)(F)F)c1ccccc1Nc1cccc(C(F)(F)F)c1	5.38
CC1=C(CC(=O)OCCC[Se]C(F)(F)F)c2cc(F)ccc2/C1=C\c1ccc([S+](C)[O-])cc1 (stereo not given)	4.71
CC(C(=O)OCCC[Se]C(F)(F)F)c1cccc(C(=O)c2ccccc2)c1 (stereo not given)	5.19
CC(C(=O)OCCC[Se]C(F)(F)F)c1ccc(-c2ccccc2)c(F)c1 (stereo not given)	5.57

Tested on: BGC-823
Experiment: Induction of apoptosis in human BGC-823 cells assessed as upregulation of IL-2 protein expression at IC50 after 48 hrs by ELISA
Assay type: functional, cell-based
Details: not given
Outline: as §2

Compound	Activity
O=C(OCCC[Se]C(F)(F)F)c1ccccc1Nc1cccc(C(F)(F)F)c1	Active
CC(C(=O)OCCC[Se]C(F)(F)F)c1cccc(C(=O)c2ccccc2)c1 (stereo not given)	Active
CC(C(=O)OCCC[Se]C(F)(F)F)c1ccc(-c2ccccc2)c(F)c1 (stereo not given)	Active

Tested on: PC-3
Experiment: Cytotoxicity against human PC-3 cells assessed as reduction in cell viability measured upto 72 hrs by MTT assay
Assay type: functional, cell-based
Details: PC-3, 72 h
Outline: as §1

Compound	pIC50
COc1ccc2cc(C(C)C(=O)OCCC[Se]C(F)(F)F)ccc2c1 (stereo not given)	4.74
CC(C(=O)OCCC[Se]C#N)c1ccc(-c2ccccc2)c(F)c1 (stereo not given)	4.71
CC(C)Cc1ccc(C(C)C(=O)OCCC[Se]C(F)(F)F)cc1 (stereo not given)	4.98
CC(C)Cc1ccc(C(C)C(=O)OCCC[Se]C#N)cc1 (stereo not given)	4.65
N#C[Se]CCCOC(=O)c1ccccc1Nc1cccc(C(F)(F)F)c1	5.12
CCc1cccc2c3c([nH]c12)C(CC)(CC(=O)OCCC[Se]C(F)(F)F)OCC3 (stereo not given)	4.71
CC(=O)Oc1ccccc1C(=O)O [ASPIRIN]	< 4.30
O=C(OCCC[Se]C(F)(F)F)c1ccccc1Nc1cccc(C(F)(F)F)c1	5.24
CC1=C(CC(=O)OCCC[Se]C(F)(F)F)c2cc(F)ccc2/C1=C\c1ccc([S+](C)[O-])cc1 (stereo not given)	4.94
CC(C(=O)OCCC[Se]C(F)(F)F)c1cccc(C(=O)c2ccccc2)c1 (stereo not given)	5.06
CC(C(=O)OCCC[Se]C(F)(F)F)c1ccc(-c2ccccc2)c(F)c1 (stereo not given)	5.48

Tested on: not listed separately
Experiment: Antioxidant activity assessed as DPPH radical scavenging activity incubated for 30 mins under dark condition relative to vitamin C
Assay type: functional
Details: not given

Compound	fold change (FC)
CC(C)Cc1ccc(C(C)C(=O)OCCC[Se]C(F)(F)F)cc1 (stereo not given)	0.5
CC(C)Cc1ccc(C(C)C(=O)OCCC[Se]C#N)cc1 (stereo not given)	0.3
N#C[Se]CCCOC(=O)c1ccccc1Nc1cccc(C(F)(F)F)c1	0.5
CCc1cccc2c3c([nH]c12)C(CC)(CC(=O)OCCC[Se]C(F)(F)F)OCC3 (stereo not given)	0.4
O=C(OCCC[Se]C(F)(F)F)c1ccccc1Nc1cccc(C(F)(F)F)c1	0.7
CC1=C(CC(=O)OCCC[Se]C(F)(F)F)c2cc(F)ccc2/C1=C\c1ccc([S+](C)[O-])cc1 (stereo not given)	0.5
CC(C(=O)OCCC[Se]C(F)(F)F)c1cccc(C(=O)c2ccccc2)c1 (stereo not given)	0.7
CC(C(=O)OCCC[Se]C(F)(F)F)c1ccc(-c2ccccc2)c(F)c1 (stereo not given)	0.8

— ChEMBL document CHEMBL4811246, “New organoselenides (NSAIDs-Se derivatives) as potential anticancer agents: Synthesis, biological evaluation and in silico calculations” (Eur J Med Chem, 2021)
